The source of these data is ChEMBL document CHEMBL1147575, “Novel inhibitors of fatty acid oxidation as potential metabolic modulators” (Bioorg Med Chem Lett, 2004).

A value given as a limit tells only on which side of the number the result lay.

Data set [1] is filed under the species Rattus norvegicus. In words: Inhibition of 1-14C]palmitoyl-CoA oxidation in rat heart mitochondria at 100 uM concentration. It counts as functional. An outline of the steps:
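Single-point screen at 100 µM: percent inhibition of 1-14[C]-palmitoyl-CoA oxidation in rat heart mitochondria. 95% confidence limits generally ±15% of the mean.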

For another data set, the species on record is Homo sapiens. The data set can be described thus: Amount of parent compound remaining after incubation with human liver microsomes for 30 min. The class given is functional. An outline of the steps: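 Human liver microsome (liver S-9) incubation for 30 min; read-out is percent of parent drug remaining.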
Data set [2] is filed under the species Rattus norvegicus. The data set can be described thus: Inhibition of 1-14C]palmitoyl-CoA oxidation in rat heart mitochondria. The class given is functional. In a few lines: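 Rat heart mitochondria; substrate 1-14[C]-palmitoyl-CoA, oxidation measured. Tested at 6 concentrations; IC50 from non-linear regression curve fit, mean of n=3. Run only for compounds giving ≥50% inhibition at 100 µM.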

Data set [3] in a line: Oral bioavailability in rat after oral administration at 11.2 mg/kg dose. It counts as ADME, organism-based. The note with it: in vivo. In a few lines: (§1)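 Rats dosed orally, single dose per compound (9.7–13 mg/kg). Preliminary PK: oral bioavailability (%F), AUC (ng·hr/mL) and t1/2 (h) derived; values are average of n=3.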
A short description of data set [4]: AUC in rat after oral administration at 11.2 mg/kg dose. The class given is ADME, organism-based. Set-up: dose 11.2 mg/kg, route oral. The note with it: plasma. An outline of the steps: as §1
The nature of data set [5]: Half life period in rat after oral administration at 11.2 mg/kg dose. The class given is ADME, organism-based. Set-up: dose 11.2 mg/kg, route oral. The note with it: in vivo. In a few lines: as §1
A short description of data set [6]: Oral bioavailability in rat after oral administration at 13 mg/kg dose. It counts as ADME, organism-based. Conditions: in vivo. An outline of the steps: as §1
The nature of data set [7]: Half life period in rat after oral administration at 13 mg/kg dose. It counts as ADME, organism-based. The note with it: in vivo. Set-up: dose 13 mg/kg, route oral. In a few lines:
as §1

Data set [8] can be described thus: Area under curve in rat after oral administration at 13 mg/kg dose. Set-up: dose 13 mg/kg, route oral. The note with it: in vivo. It counts as ADME, organism-based. In a few lines:
as §1

The nature of data set [9]: Oral bioavailability in rat after oral administration at 10.5 mg/kg dose. The note with it: in vivo. It counts as ADME, organism-based. In a few lines:
as §1

The nature of data set [10]: AUC in rat after oral administration at 10.5 mg/kg dose. Set-up: dose 10.5 mg/kg, route oral. It counts as ADME, organism-based. The note with it: plasma. An outline of the steps:
as §1

The nature of data set [11]: Half life period in rat after oral administration at 10.5 mg/kg dose. It counts as ADME, organism-based. Conditions: in vivo. Set-up: dose 10.5 mg/kg, route oral. In a few lines: as §1
Data set [12] is described as follows: Oral bioavailability in rat after oral administration at 9.7 mg/kg dose. It counts as ADME, organism-based. Conditions: in vivo. In a few lines:
as §1

Data set [13] can be described thus: AUC in rat after oral administration at 9.7 mg/kg dose. The class given is ADME, organism-based. Set-up: dose 9.7 mg/kg, route oral. The note with it: plasma. An outline of the steps: as §1
Data set [14] is described as follows: Half life period in rat after oral administration at 9.7 mg/kg dose. Set-up: dose 9.7 mg/kg, route oral. Conditions: in vivo. It counts as ADME, organism-based. In a few lines: as §1

Broadly, the inhibition is how much of the control response was suppressed. `Cc1nc2cc(OCC(O)CN3CCN(CC(=O)Nc4c(C)cccc4C)CC3)ccc2o1` (centres undefined) came in with an inhibition in the data set listed under Rattus norvegicus [1] of 34%.

With `Cc1nc2cc(OCCCN3CCN(CC(=O)Nc4c(C)cccc4C)CC3)ccc2s1`, the Remaining in the data set listed under Homo sapiens was less than 30%. The same compound gave an inhibition in the data set listed under Rattus norvegicus [1] of 38%.

As usually defined, the IC50 is the concentration that inhibits the measured activity by half. Low values mean greater potency in that assay, high ones weaker potency in that assay. As to `CCc1nc2cc(OCC(O)CN3CCN(CC(=O)Nc4c(C)cccc4C)CC3)ccc2s1` (centres undefined), the Remaining in the data set listed under Homo sapiens was found to be 29%. The IC50 in the data set filed under Rattus norvegicus [2] was found to be 13 µM. In the data set filed under Rattus norvegicus [1], the inhibition was found to be 75%.

Take `Cc1cccc(C)c1NC(=O)CN1CCN(CC(O)COc2ccc3oc(-c4ccc(C(F)(F)F)cc4)nc3c2)CC1` (centres undefined): in the data set listed under Homo sapiens, the Remaining is 40%. Moreover, the IC50 in the data set listed under Rattus norvegicus [2] was 8 µM. For the same compound, in the data set listed under Rattus norvegicus [1], the inhibition was 89%.

As to `Cc1nc2cc(OC[C@H](O)CN3CCN(CC(=O)Nc4c(C)cccc4C)C[C@H]3C)ccc2s1`, in the data set filed under Homo sapiens, the Remaining is less than 10%. 2 µM corresponded to half-maximal inhibition in the data set filed under Rattus norvegicus [2] (IC50).

`Cc1nc2cc(OC[C@H](O)CN3CC(C)N(CC(=O)Nc4c(C)cccc4C)CC3C)ccc2s1` (some centres undefined): in the data set listed under Homo sapiens, the Remaining was less than 10%. Also, the IC50 in the data set listed under Rattus norvegicus [2] amounted to 0.023 µM.

What is called bioavailability is the share of a dose that reaches the circulation, judged against a reference dose that is usually intravenous. Read a low bioavailability as little systemic uptake. What is called AUC is the area under the concentration-time curve, a measure of exposure. The half-life is the time needed for the level to fall by half in the phase considered. Read a high half-life as slow decline. With `Cc1nc2cc(OC[C@H](O)CN3C(C)CN(CC(=O)Nc4c(C)cccc4C)CC3C)ccc2s1` (some centres undefined), the bioavailability in data set [3] was 11%. Further, the exposure (AUC) in [4] stood at 128 ng·h/mL. Moreover, the half-life in [5] was 3.5 h. Besides, in the data set filed under Homo sapiens, the Remaining was determined as 21%. This compound registered an IC50 in the data set listed under Rattus norvegicus [2] of 0.07 µM.

As to `Cc1nc2cc(OCC(O)CN3CCN(CC(=O)Nc4c(C)cccc4C)CC3(C)C)ccc2s1` (centres undefined), in the data set listed under Homo sapiens, the Remaining was less than 10%. In addition, the IC50 in the data set listed under Rattus norvegicus [2] worked out at 0.45 µM.

For the compound `Cc1nc2cc(OCC(O)CN3CCN(CC(=O)Nc4c(C)cccc4C)CC3)ccc2s1` (centres undefined), the bioavailability in data set [6] came out at 45%. This compound also gave a half-life in data set [7] of 3 h. Moreover, the Remaining in the data set listed under Homo sapiens is 50%. The same compound returned an IC50 in the data set listed under Rattus norvegicus [2] of 10 µM. This compound gave an inhibition in the data set filed under Rattus norvegicus [1] of 88%. In addition, in data set [8], the AUC came out at 1260 ng·h/mL.

For the compound `Cc1nc2cc(OC[C@H](O)CN3C[C@@H]4C[C@H]3CN4CC(=O)Nc3c(C)cccc3C)ccc2s1`, in the data set listed under Rattus norvegicus [1], the inhibition was 26%.

With `CCCc1nc2cc(OCC(O)CN3CCN(CC(=O)Nc4c(C)cccc4C)CC3)ccc2s1` (centres undefined), the Remaining in the data set listed under Homo sapiens is 15%. The compound also gave an IC50 in the data set listed under Rattus norvegicus [2] of 20 µM. The inhibition in the data set filed under Rattus norvegicus [1] worked out at 70%.

Regarding `Cc1nc2cc(OC[C@H](O)CN3CCN(CC(=O)Nc4c(C)cccc4C)CC3(C)C)ccc2s1`, the bioavailability in [9] is 13%. The AUC in data set [10] came to 265 ng·h/mL. The Remaining in the data set listed under Homo sapiens is less than 10%. In the data set filed under Rattus norvegicus [2], this compound came in with an IC50 of 0.11 µM. The half-life in [11] is 4.2 h.

As to `Cc1nc2cc(OC[C@@H](O)CN3CCN(CC(=O)Nc4c(C)cccc4C)CC3)ccc2s1`, the Remaining in the data set filed under Homo sapiens came out at 35%. Moreover, the inhibition in the data set filed under Rattus norvegicus [1] worked out at 47%.

With `Cc1cccc(C)c1NC(=O)CN1CCN(CC(O)COc2ccc3oc(-c4ccccc4)nc3c2)CC1` (centres undefined), the Remaining in the data set listed under Homo sapiens amounted to 15%. This compound had a 50% inhibitory concentration (IC50) in the data set listed under Rattus norvegicus [2] of 23 µM. Moreover, in the data set listed under Rattus norvegicus [1], the inhibition was found to be 70%.

As for `Cc1cccc(C)c1NC(=O)CN1CCN(CC(O)COc2ccc3ncsc3c2)CC1` (centres undefined), in the data set filed under Rattus norvegicus [1], the inhibition turned out to be 3%.

Regarding `Cc1nc2cc(OC[C@@H](O)CN3CCN(CC(=O)Nc4c(C)cccc4C)C[C@@H]3C)ccc2s1`, the Remaining in the data set listed under Homo sapiens is less than 30%. This compound registered a half-inhibitory concentration (IC50) in the data set listed under Rattus norvegicus [2] of 5 µM.

In the case of `Cc1nc2cc(OC[C@@H](O)CN3CCN(CC(=O)Nc4c(C)cccc4C)C[C@H]3C)ccc2s1`, the Remaining in the data set listed under Homo sapiens is less than 10%. Besides, the IC50 in the data set filed under Rattus norvegicus [2] was found to be 10 µM.

For the compound `Cc1nc2cc(OC[C@H](O)CN3CCN(CC(=O)Nc4c(C)cccc4C)CC3)ccc2s1`, the Remaining in the data set listed under Homo sapiens was less than 27%. The IC50 in the data set listed under Rattus norvegicus [2] stood at 4 µM.

Compound `Cc1nc2cc(OC[C@H](O)CN3CCN(CC(=O)Nc4c(C)cccc4C)C[C@@H]3C)ccc2s1` returned a bioavailability in [12] of 5%. In data set [13], the AUC was determined as 278 ng·h/mL. For the same compound, the half-life in data set [14] is 6.2 h. Besides, the Remaining in the data set filed under Homo sapiens was less than 10%. Also, the IC50 in the data set filed under Rattus norvegicus [2] is 0.2 µM.

Take `Cc1nc2cc(OC[C@@H](O)CN3C(C)CN(CC(=O)Nc4c(C)cccc4C)CC3C)ccc2s1` (some centres undefined): the Remaining in the data set listed under Homo sapiens was less than 30%. The compound further yielded a half-maximal inhibitory concentration (IC50) in the data set filed under Rattus norvegicus [2] of 2.5 µM.

On to `Cc1cccc(C)c1NC(=O)CN1CCN(CC(O)COc2ccc3oc(-c4cccc(C(F)(F)F)c4)nc3c2)CC1` (centres undefined), for which, in the data set listed under Homo sapiens, the Remaining amounted to 6%. This compound came in with an IC50 in the data set filed under Rattus norvegicus [2] of 13 µM. For the same compound, the inhibition in the data set listed under Rattus norvegicus [1] was 82%.

For the compound `Cc1nc2cc(OC[C@H](O)CN3CC4CC3CN4CC(=O)Nc3c(C)cccc3C)ccc2s1` (some centres undefined), the inhibition in the data set listed under Rattus norvegicus [1] worked out at 40%.

`Cc1nc2ccc(OCC(O)CN3CCN(CC(=O)Nc4c(C)cccc4C)CC3)cc2s1` (centres undefined) gave an inhibition in the data set listed under Rattus norvegicus [1] of 3%.
